Measurements reported in ChEMBL document CHEMBL5724801, “EUbOPEN Chemogenomics Library - Multiplex” (2024).
Values joined by “and” are separate entries in the source; they are usually repeats but may differ in a detail not shown here. Equal values may be shown once.

Tested on: Fibroblast
Test: Multiplex assay against human fibroblast
Format: toxicity, cell-based
Outline: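 Four dyes were applied at seeding to live cells: Hoechst33342, BioTracker Green Microtubule Cytoskeleton Dye, MitoTracker Red and Annexin V Alexa Fluor 680. Imaging after compound addition used a CQ1 microscope at 37°C and 5% CO2. CellPathfinder machine-learning gating then sorted cells into Hoechst high-intensity objects or normal cells, normal cells into healthy, pyknosed or fragmented nuclei, and pyknosed cells into mitotic or apoptotic, with tubulin, mitochondrial-mass and membrane-permeability phenotypes given as per cents of healthy-nucleus cells.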

[1] = 12 h, 1 µM, compound concentration 1 uM
[2] = 12 h, 10 µM, compound concentration 10 uM
[3] = 24 h, 1 µM, compound concentration 1 uM
[4] = 24 h, 10 µM, compound concentration 10 uM
[5] = 48 h, 1 µM, compound concentration 1 uM
[6] = 48 h, 10 µM, compound concentration 10 uM

`CC(C)C[C@H](NC(=O)c1cc2ccccc2s1)C(=O)N1CCN(C(=O)[C@H](CO)NS(=O)(=O)c2ccc(Cl)cc2Cl)CC1` was tested, and the “Population Fragmented Nuclei (%)” value [1] was 14.47% and 9.24%, the “Population Healthy Nuclei (%)” value [1] was 51.57% and 56.52% and the “Population Hoechst High Intensity Objects (%)” value [1] was 0%. The “Population Membrane Permeable-Phenotype (%)” value [1] was 7.32% and 5.77%, the “Population Mitochondria Different-Phenotype (%)” value [1] was 17.07% and 18.27% and the “Population Mitotic Cells (%)” value [1] was 88.89% and 55.56%. The “Population Normal (%)” value [1] was 100%, the “Population Pyknosed Nuclei (%)” value [1] was 33.96% and 34.24% and the “Population Tubulin-Different-Phenotype (%)” value [1] was 35.37% and 45.19%. For the same compound, the “Total Cell Count” value [1] was 159 and 184, the “Population Apoptotic (%)” value [2] was 10.29% and 22.73% and the “Population Fragmented Nuclei (%)” value [2] was 17.22% and 7.1%. The “Population Healthy Nuclei (%)” value [2] was 45% and 56.83%, the “Population Hoechst High Intensity Objects (%)” value [2] was 0% and the “Population Membrane Permeable-Phenotype (%)” value [2] was 19.75% and 36.54%. The “Population Mitochondria Different-Phenotype (%)” value [2] was 58.02% and 50.96%, the “Population Mitotic Cells (%)” value [2] was 89.71% and 77.27% and the “Population Normal (%)” value [2] was 100%. For the same compound, the “Population Pyknosed Nuclei (%)” value [2] was 37.78% and 36.07%, the “Population Tubulin-Different-Phenotype (%)” value [2] was 81.48% and 96.15% and the “Total Cell Count” value [2] was 180 and 183. The “Population Fragmented Nuclei (%)” value [3] was 15.79% and 9.14%, the “Population Healthy Nuclei (%)” value [3] was 54.39% and 66.29% and the “Population Hoechst High Intensity Objects (%)” value [3] was 0%. The “Population Membrane Permeable-Phenotype (%)” value [3] was 9.68% and 7.76%, the “Population Mitochondria Different-Phenotype (%)” value [3] was 10.75% and 17.24% and the “Population Mitotic Cells (%)” value [3] was 96.08% and 48.84%. For the same compound, the “Population Normal (%)” value [3] was 100%, the “Population Pyknosed Nuclei (%)” value [3] was 29.82% and 24.57% and the “Population Tubulin-Different-Phenotype (%)” value [3] was 45.16% and 50%. The “Total Cell Count” value [3] was 171 and 175, the “Population Apoptotic (%)” value [4] was 22.58% and 46.67% and the “Population Fragmented Nuclei (%)” value [4] was 11.67% and 8.33%. For the same compound, the “Population Healthy Nuclei (%)” value [4] was 71.11% and 66.67%, the “Population Hoechst High Intensity Objects (%)” value [4] was 0% and the “Population Membrane Permeable-Phenotype (%)” value [4] was 19.53% and 8.33%. For the same compound, the “Population Mitochondria Different-Phenotype (%)” value [4] was 49.22% and 55.83%, the “Population Mitotic Cells (%)” value [4] was 77.42% and 53.33% and the “Population Normal (%)” value [4] was 100%. For the same compound, the “Population Pyknosed Nuclei (%)” value [4] was 17.22% and 25%, the “Population Tubulin-Different-Phenotype (%)” value [4] was 89.84% and 96.67% and the “Total Cell Count” value [4] was 180. For the same compound, the “Population Fragmented Nuclei (%)” value [5] was 10.05% and 9.68%, the “Population Healthy Nuclei (%)” value [5] was 78.84% and 78.49% and the “Population Hoechst High Intensity Objects (%)” value [5] was 0%. For the same compound, the “Population Mitochondria Different-Phenotype (%)” value [5] was 12.75% and 8.22%, the “Population Mitotic Cells (%)” value [5] was 85.71% and 50% and the “Population Normal (%)” value [5] was 100%. The “Population Pyknosed Nuclei (%)” value [5] was 11.11% and 11.83%, the “Population Tubulin-Different-Phenotype (%)” value [5] was 33.56% and 65.07% and the “Total Cell Count” value [5] was 189 and 186. The “Population Apoptotic (%)” value [6] was 38.89% and 56.52%, the “Population Fragmented Nuclei (%)” value [6] was 11.45% and 11.37% and the “Population Healthy Nuclei (%)” value [6] was 77.71% and 77.73%. For the same compound, the “Population Hoechst High Intensity Objects (%)” value [6] was 0%, the “Population Membrane Permeable-Phenotype (%)” value [6] was 6.2% and 8.54% and the “Population Mitochondria Different-Phenotype (%)” value [6] was 39.53% and 48.78%. The “Population Mitotic Cells (%)” value [6] was 61.11% and 43.48%, the “Population Normal (%)” value [6] was 100% and the “Population Pyknosed Nuclei (%)” value [6] was 10.84% and 10.9%. For the same compound, the “Population Tubulin-Different-Phenotype (%)” value [6] was 82.17% and 96.34% and the “Total Cell Count” value [6] was 166 and 211.
